STAT1 inh: inhibitors of IFN-gamma induced STAT1 signaling; actives 0.35% (n = 200,000); inhibition, % at 5.5 µM; NIH 3T3 STAT1-luciferase reporter, luminescence; AID 920;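 active = inhibition above a set limit, the mean inhibition across all tested compounds plus 3 SD, cut at about 34% in these data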;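 also: 0% = IFN-gamma with DMSO and 100% = IFN-gamma with 300 µM nifuroxazide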
STAT3 act-1: increases IL-6 driven STAT3 reporter signal; actives 0.91% (n = 190,000); AID 871; U3A cells, IL-6 STAT3-luciferase reporter, luminescence; 100% = signal with IL-6 EC80 alone; activation (% of control), % at 5.6 µM;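 active = activation above the screen-wide mean of compound activation plus 3 SD, cut at about 130% in these data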;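 also: 0% = background luminescence of wells with medium and substrate only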
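Material: STAT1-lacking human U3A cells, STAT3 luciferase reporter | Benchmarks: IL-6-only wells as 100% reference | Probe or stimulus: IL-6 (33 ng/mL) | Timing: Compound 1 h, then IL-6 6 h at 37 °C | Detection: Luminescence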
APP 5'UTR act: activates APP 5'UTR luciferase reporter; actives 1% (n = 190,000); activation, % at 2 µM; SH-SY5Y APP 5'UTR luciferase reporter, luminescence; zero percent = DMSO vehicle wells;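 active = activation above a set limit, based on mean plus 3 SD of controls, cut at about 140% in these data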
STAT3 inh-1: inhibitors of IL-6 induced STAT3 signaling | U3A cells, IL-6 STAT3-luciferase reporter, luminescence; host cell line lacks STAT1 | inhibition, % at 5.5 µM | actives 0.89% (n = 190,000) | AID 862;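 active = inhibition above the mean inhibition across all screened compounds plus 3 SD, cut at about 44% in these data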;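 also: 0% = DMSO only wells and 100% = 100 µM nifuroxazide control wells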
STAT1 act-1: increases IFN-gamma driven STAT1 reporter signal. NIH 3T3 STAT1-luciferase reporter, luminescence; 100% = IFN-gamma alone, no compound. activation (% of control), % at 5.5 µM. actives 2.6% (n = 200,000);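 active = activation above the screen-wide mean activation plus 3 SD, cut at about 130% in these data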;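 also: raw ratio to IFN-gamma control signal so 100% means no change and 0% no light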
NF-kB neuron act: NF-kB expression increase, human neuronal cells | NF-kB reporter expression; stronger effect = higher value | fold change at 12.5 µM | actives 1.6% (n = 190,000) | AID 1239; in the data active = fold change above about 3.3
STAT3 inh-2: confirmation of STAT3 signaling inhibitors. shares compounds with STAT3 inh-1. U3A cells, IL-6 STAT3 luciferase reporter, luminescence; cell line lacks STAT1. inhibition, % at 5.7 µM. actives 45% (n = 1,200). AID 1265;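 active = inhibition above the hit cutoff computed for the primary STAT3 screen, cut at about 44% in these data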;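 also: 0% = IL-6 plus DMSO and 100% = IL-6 plus nifuroxazide control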
NFkB inh STAT3ct: counter-screen for STAT3 inhibitors: NF-kappaB inhibition; actives 36% (n = 1,200); HEK293T NF-kB luciferase reporter, TNF-alpha induced; AID 1308; shares compounds with STAT3 inh-1; inhibition, % at 5.7 µM;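 active = inhibition above the mean of solvent-only control wells plus 3 SD, cutoff set per campaign, cut at about 13% in these data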;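 also: 0% = TNF-alpha with DMSO and 100% = TNF-alpha with MG high control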
STAT1 inh STAT3c: inhibits STAT1, counter-screen to STAT3 inhibitors; shares compounds with STAT3 inh-1; NIH 3T3 STAT1-luciferase reporter, IFN-gamma induced, luminescence; inhibition, % at 5.7 µM; actives 27% (n = 1,200); AID 1317;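 active = inhibition above the mean plus 3 SD of solvent-only control wells, limit set per screening run, cut at about 16% in these data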;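 also: 0% = DMSO with IFN-gamma and 100% = nifuroxazide control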
STAT3 act-2: STAT3 activation, confirmation assay; U3A STAT3-luciferase reporter, IL-6 potentiation, luminescence; U3A cells lack STAT1; 100 means same as IL-6 alone; actives 64% (n = 1,200); potentiation (% of control), % at 5.7 µM; shares compounds with STAT3 act-1;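 active = percent activation of the STAT3 luciferase reporter above a set limit taken from the earlier primary screen, cut at about 130% in these data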;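 also: 0% = background signal of medium plus substrate and 100% = median of IL-6 with DMSO wells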
NFkB act STAT3ct: NF-kappaB activation in STAT3 activator counter-screen. shares compounds with STAT3 act-1. human cells, NF-kappaB reporter activation. activation (% of control), % at 5.7 µM. actives 11% (n = 1,200); in the data active = activation above about 120%;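 also: reporter induced by TNF-alpha stimulation; 100% = median of stimulated DMSO wells and 0% = no signal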
STAT1 act-2: counter-screen for STAT3 activators: STAT1 activation; shares compounds with STAT3 act-1; NIH 3T3 STAT1-luciferase reporter, IFN-gamma, luminescence; activation (% of control), % at 5.7 µM; actives 13% (n = 1,200); AID 1318;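 active = activation above the solvent-only control well mean plus 3 SD, set per screening run, cut at about 120% in these data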;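 also: 100% = IFN-gamma with DMSO median signal so 100% means no change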
STAT1 activ conf: STAT1 activation, confirmation assay. activation (% of control), % at 5.7 µM. NIH 3T3 STAT1-luciferase reporter, IFN-gamma potentiation, luminescence; 100% = IFN-gamma EC80 alone, no compound. shares compounds with STAT1 act-1. actives 97% (n = 1,200);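 active = activation above a set limit carried over from the earlier primary STAT1 screen, cut at about 140% in these data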;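 also: simple ratio to median IFN-gamma plus DMSO wells so 0% means no light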
NFkB act STAT1ct: NF-kappaB activation in STAT1 activator counter-screen; activation (% of control), % at 5.7 µM; actives 43% (n = 1,200); shares compounds with STAT1 act-1; HEK293T NF-kB luciferase reporter, TNF-alpha stimulated, luminescence; 100% = TNF-alpha with vehicle only;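 active = activation above the mean of solvent-only control wells plus 3 SD, set per campaign, cut at about 130% in these data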;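 also: TNF-alpha given at a submaximal dose yielding about 80% of full reporter signal; values are well signal over median control so 100% means no change and 0% no light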
STAT3 act STAT1c: counter-screen for STAT1 activators: human STAT3 activation. shares compounds with STAT1 act-1. U3A cells STAT3-luciferase reporter, IL-6, luminescence; cells lack STAT1; 100 = IL-6 alone, no compound effect. activation (% of control), % at 5.7 µM. actives 46% (n = 1,200). AID 1316;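 active = activation above the solvent-only control well mean plus 3 SD, set per plate batch, cut at about 110% in these data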;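 also: 0% = no luminescence and 100% = median IL-6 plus DMSO wells; higher means more STAT3 reporter activation so hits are non-selective activators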
Numbers without * were called inactive; . = no result shown. Only some compounds are listed: those with a hit (about 4.9% of all), similar ones and a draw of the others.

SMILES	STAT1 inh	STAT3 act-1	APP 5'UTR act	STAT3 inh-1	STAT1 act-1	NF-kB neuron act	STAT3 act-2	NFkB act STAT3ct	STAT1 act-2	others
CCOc1ccc(/C=C/[N+](=O)[O-])c2ccccc12	-5	137*	3	-36	105	1.6	121	118	101
CCCS(=O)(=O)N1CCN(Cc2ccc3c(c2)c2ccccc2n3CC)CC1	8	104	-14	-5	93	0.85	.	.	.
CCOc1ccc(-c2nnc(-c3ccncc3)o2)cc1OCC	-8	111	14	-5	107	0.84	.	.	.
O=C(CCC(=O)N1CCc2ccccc21)Nc1ccccc1	-1	104	3	-4	101	1.1	.	.	.
COC(=O)c1ccc(NC(=O)Cn2nc(C)cc2C)cc1	-4	103	3	-2	103	0.82	.	.	.
CN1CCN(C(=O)c2ccc(CS(=O)(=O)c3c(Cl)cccc3Cl)o2)CC1	-7	102	-3	3	106	0.96	.	.	.
CCC(C)(C(=O)NC1CCCC1)N(C(=O)c1cnccn1)c1ccccc1 (stereo unspecified)	0	137*	-7	-40	100	1	117	100	103
Cc1[nH]n(-c2ccccc2)c(=O)c1/C=C1/C=c2ccccc2=N1	-2	156*	20	-63	101	1.4	170*	101	100
COc1cccc(-n2c(SCC(N)=O)nc3c([nH]c4ccccc43)c2=O)c1	6	143*	10	-43	94	1.2	158*	107	97
O=[N+]([O-])c1ccc(/C=N/N=C/c2ccc([N+](=O)[O-])o2)o1	-89	54	-94	58*	182*	0.15	.	.	.	STAT3 inh-2=13;NFkB inh STAT3ct=-47;STAT1 inh STAT3c=-46;STAT1 activ conf=135*;NFkB act STAT1ct=138*;STAT3 act STAT1c=85
COc1ccc(C2=NN(C(=O)CCC(=O)O)C(c3cccs3)C2)cc1 (stereo unspecified)	-5	101	11	1	103	1.3	.	.	.
CSc1ccc(/C=N/NC(=O)CNc2ccc3ccccc3c2)cc1	0	146*	19	-48	100	0.7	140*	107	98
CC(=O)Nc1nc2ccc(Br)cc2s1	-80	90	32	14	174*	2.6	.	.	.	STAT1 activ conf=205*;NFkB act STAT1ct=141*;STAT3 act STAT1c=112*
N/C(=N\N=C\c1ccc2c(c1)OCO2)c1nonc1N	-34	55	221*	54*	132*	7.6*	.	.	.	STAT3 inh-2=33;NFkB inh STAT3ct=-14;STAT1 inh STAT3c=-98
COCC(=O)NNC(=S)Nc1cccc(C)c1C	4	98	1	9	94	1.2	.	.	.
Cc1c(Cl)cccc1NC(=O)Cn1cc(C(F)(F)F)cc(Cl)c1=O	-5	112	3	-6	103	1.2	.	.	.
CCOC(=O)/C(C#N)=C\c1cc(C)n(-c2ccccc2)c1C	-71	64	136*	45*	165*	0.62	.	.	.	STAT3 inh-2=0;NFkB inh STAT3ct=-35;STAT1 inh STAT3c=-149;STAT1 activ conf=238*;NFkB act STAT1ct=113;STAT3 act STAT1c=115*
CN1CCc2c(sc3c2C(=O)NC(c2ccccc2)N3)C1 (stereo unspecified)	-7	100	-3	8	106	0.8	.	.	.
Clc1cccc(-c2ccc(C=Nc3ccc(N4CCOCC4)cc3)o2)c1	3	115	3	-17	98	1.2	.	.	.
Cc1cc(N)n(-c2ccccc2)n1	-2	100	2	2	102	1.2	.	.	.
Clc1cccc(/C=N/Nc2nnc(Cl)c3ccccc23)c1	0	140*	4	-39	100	1.6	128	113	117
CCCSc1nnc(Sc2nnnn2-c2ccccc2)s1	10	178*	-95	-83	91	1.2	147*	103	90
COc1ccccc1-c1nc(N)n[nH]1	-5	146*	1	-44	103	0.92	125	101	100
N#Cc1c(C(F)(F)F)cc(-c2ccc(Cl)c(Cl)c2)nc1SCCN1CCOCC1	12	160*	-7	-62	89	0.95	146*	103	91
COc1ccc2[nH]c3c(c2c1)CCn1c-3nc2ccccc2c1=O	-55	61	184*	51*	153*	5.5*	.	.	.	STAT3 inh-2=14;NFkB inh STAT3ct=-32;STAT1 inh STAT3c=-178;STAT1 activ conf=298*;NFkB act STAT1ct=116;STAT3 act STAT1c=93
Cc1ccc(-c2nc3cc(NC(=O)C(C)C)ccc3o2)cc1	-95	63	147*	45*	188*	2.9	.	.	.	STAT3 inh-2=-1;NFkB inh STAT3ct=-38;STAT1 inh STAT3c=-216;STAT1 activ conf=321*;NFkB act STAT1ct=126;STAT3 act STAT1c=104
O=C(Nc1nc2ccccc2n1CCN1CCCC1)c1ccc(Cl)cc1	-22	150*	65	-55	122	2.2	143*	117	127*
N#CC1=C(N)n2c(s/c(=C\c3ccco3)c2=O)=C(C#N)C1c1ccco1 (stereo unspecified)	6	171*	-12	-79	94	0.84	170*	103	97
COc1ncnc2c1cnn2-c1ccccc1	-7	90	17	12	106	1.4	.	.	.

Bioassay records from PubChem BioAssay.
